Reference: ChEMBL document CHEMBL1152882, “Optimization of novel di-substituted cyclohexylbenzamide derivatives as potent 11 beta-HSD1 inhibitors” (Bioorg Med Chem Lett, 2009)

How the values were obtained:
HeLa = test: Cytotoxicity against human HeLa cells after 72 hrs by alamar blue assay
[1] = Metabolic stability in human liver microsomes assessed as compound turnover after 30 mins; assay type: ADME, Microsome; conditions: read-out: Activity
[2] = Metabolic stability in rat liver microsomes assessed as compound turnover after 30 mins; assay type: ADME, Microsome; conditions: read-out: Activity
[3] = target: T1, Nuclear receptor subfamily 1 group I member 2 (Homo sapiens, UniProt O75469); test: Activation of human PXR expressed in human HepG2 cells at 2 uM by luciferase reporter gene assay relative to rifampin; assay type: cell-based; conditions: hepg2, 2 µM
T1 sequence (O75469 whole entry): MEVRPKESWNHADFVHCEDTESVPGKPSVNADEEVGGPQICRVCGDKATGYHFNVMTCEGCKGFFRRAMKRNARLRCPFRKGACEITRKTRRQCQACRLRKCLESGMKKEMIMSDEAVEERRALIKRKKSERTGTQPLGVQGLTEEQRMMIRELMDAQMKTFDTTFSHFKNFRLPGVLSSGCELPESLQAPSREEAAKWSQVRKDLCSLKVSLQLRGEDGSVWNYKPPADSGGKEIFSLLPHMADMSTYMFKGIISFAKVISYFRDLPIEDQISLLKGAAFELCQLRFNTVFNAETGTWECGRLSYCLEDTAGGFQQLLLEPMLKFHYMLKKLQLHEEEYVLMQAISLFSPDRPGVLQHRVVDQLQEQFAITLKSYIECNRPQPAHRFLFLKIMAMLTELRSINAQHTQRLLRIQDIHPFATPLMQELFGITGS
Summary of the method: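 Transactivation was measured in HepG2 cells transfected with a luciferase reporter construct driven by human PXR cDNA. Luciferase activity was read by chemiluminescence and expressed as percent of the rifampin control.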

[4] = target: 11-beta-hydroxysteroid dehydrogenase 1 (Homo sapiens, UniProt P28845); test: Inhibition of FLAG-tagged full length human 11beta-HSD1 expressed in baculovirus-infected Trichoplusia ni Hi5 cells assessed as reduction of [3H]cortisone to [3H]cortisol by scintillation proximity assay in presence of NADPH; assay type: cell-based, BTI-TN-5B1-4
11-beta-hydroxysteroid dehydrogenase 1 (Homo sapiens, UniProt P28845), sequence (P28845 whole entry): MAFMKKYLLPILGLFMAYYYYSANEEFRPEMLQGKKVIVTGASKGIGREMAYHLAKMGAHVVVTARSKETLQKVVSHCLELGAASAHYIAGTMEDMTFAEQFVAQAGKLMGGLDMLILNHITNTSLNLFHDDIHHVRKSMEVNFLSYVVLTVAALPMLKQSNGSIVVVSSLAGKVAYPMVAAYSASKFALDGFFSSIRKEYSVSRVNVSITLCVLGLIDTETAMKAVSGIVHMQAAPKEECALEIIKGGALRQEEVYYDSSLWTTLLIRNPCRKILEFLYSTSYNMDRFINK

[5] = Clearance in cynomolgus monkey at 0.5 mg/kg, iv and 2 mg/kg, po; conditions: in vivo
[6] = Bioavailability in cynomolgus monkey at 0.5 mg/kg, iv and 2 mg/kg, po; conditions: in vivo
[7] = Bioavailability in rat at 0.7 mg/kg, iv and 2 mg/kg, po; assay type: ADME, organism-based; conditions: in vivo
Summary of the method: (§1)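 Single-dose PK: intravenous dose 0.5 or 0.7 mg/kg (footnotes a, b), oral dose 2.0 mg/kg. Reported parameters are iv clearance (L/h/kg), Vdss (L/kg), oral AUC and % oral bioavailability.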

[8] = AUC in cynomolgus monkey at 2 mg/kg, po; assay type: ADME, organism-based, Macaca fascicularis; parameters: dose 2 mg/kg, route oral; conditions: plasma; summary of the method: as §1
[9] = AUC in rat at 2 mg/kg, po; assay type: ADME, organism-based; parameters: dose 2 mg/kg, route oral; conditions: plasma; summary of the method: as §1
[10] = Volume of distribution at steady state in rat at 0.7 mg/kg, iv and 2 mg/kg, po; assay type: ADME, organism-based; conditions: in vivo, read-out: Vdss; summary of the method: as §1
[11] = Volume of distribution at steady state in cynomolgus monkey at 0.5 mg/kg, iv and 2 mg/kg, po; conditions: in vivo, read-out: Vdss
[12] = Clearance in rat at 0.7 mg/kg, iv and 2 mg/kg, po; assay type: ADME, organism-based; conditions: in vivo; summary of the method: as §1
[13] = Bioavailability in rat at 0.5 mg/kg, iv and 2 mg/kg, po; assay type: ADME, organism-based; conditions: in vivo; summary of the method: as §1
[14] = Volume of distribution at steady state in cynomolgus monkey at 0.5 mg/kg, iv and 2 mg/kg, po; assay type: ADME, organism-based, Macaca fascicularis; conditions: in vivo, read-out: Vdss; summary of the method: as §1
[15] = Bioavailability in cynomolgus monkey at 0.5 mg/kg, iv and 2 mg/kg, po; assay type: ADME, organism-based, Macaca fascicularis; conditions: in vivo; summary of the method: as §1
Rattus norvegicus = test: Inhibition of 11beta-HSD1 in epididymal fat tissue of po dosed Sprague-Dawley rat assessed as reduction in [3H]cortisol production after 2 hrs by scintillation proximity assay; conditions: Adipose tissue
[16] = Volume of distribution at steady state in rat at 0.5 mg/kg, iv and 2 mg/kg, po; assay type: ADME, organism-based; conditions: in vivo, read-out: Vdss; summary of the method: as §1
[17] = Clearance in rat at 0.5 mg/kg, iv and 2 mg/kg, po; assay type: ADME, organism-based; conditions: in vivo; summary of the method: as §1
Cynomolgus monkey = test: cells; conditions: Macaca fascicularis, Adipose tissue
[18] = Fraction unbound in human serum by ultracentrifugation assay; assay type: ADME, cell-free
Summary of the method: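 Human protein binding was measured with separation by ultracentrifugation and reported as fraction unbound.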

[19] = Clearance in cynomolgus monkey at 0.5 mg/kg, iv and 2 mg/kg, po; assay type: ADME, organism-based, Macaca fascicularis; conditions: in vivo; summary of the method: as §1
[20] = target: 11-beta-hydroxysteroid dehydrogenase 1 (Rattus norvegicus, UniProt P16232); test: Inhibition of rat 11beta-HSD1
11-beta-hydroxysteroid dehydrogenase 1 (Rattus norvegicus, UniProt P16232), sequence (P16232 whole entry): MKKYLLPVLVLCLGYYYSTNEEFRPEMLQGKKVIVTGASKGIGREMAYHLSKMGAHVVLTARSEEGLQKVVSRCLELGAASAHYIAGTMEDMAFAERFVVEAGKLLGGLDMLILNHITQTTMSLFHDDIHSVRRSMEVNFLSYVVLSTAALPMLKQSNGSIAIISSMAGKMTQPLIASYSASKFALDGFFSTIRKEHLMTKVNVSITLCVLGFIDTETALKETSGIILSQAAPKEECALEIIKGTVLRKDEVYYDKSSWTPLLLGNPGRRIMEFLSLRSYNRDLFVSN
Summary of the method: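 Biochemical assay using baculovirus-produced recombinant full-length rat 11β-HSD1 with NADPH as cofactor. Substrate is [3H]cortisone. The [3H]-cortisol formed is captured by anti-cortisol monoclonal antibody SPA beads and quantified by scintillation. IC50 is from dose-response curve fitting of at least duplicate samples.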

[21] = Tmax in po dosed Sprague-Dawley rat; assay type: ADME, organism-based; conditions: in vivo

C[C@@](O)(c1ccc(C(=O)N(C2CC2)[C@H]2CC[C@](C#N)(c3ccccn3)CC2)cc1)C(F)(F)F
IC50 (HeLa): > 10 µM
metabolised at 0.5 h [1]: < 5%
metabolised at 0.5 h [2]: 14%
Activity [3]: 7.6%

C[C@@](O)(c1ccc(C(=O)N(C2CC2)[C@H]2CC[C@@](C#N)(c3ccccn3)CC2)cc1)C(F)(F)F
IC50 (HeLa): > 10 µM
metabolised at 0.5 h [1]: 6.9%
metabolised at 0.5 h [2]: 95%
Activity [3]: 6.3%

C[C@](O)(c1ccc(C(=O)N(C2CC2)[C@H]2CC[C@H](c3cccnc3)CC2)cc1)C(F)(F)F
IC50 (HeLa): 2.5 µM
IC50 [4]: 0.0017 µM
metabolised at 0.5 h [1]: < 5%
Activity [3]: 2.2%

C[C@](O)(c1ccc(C(=O)N(C2CC2)[C@H]2CC[C@@H](c3cccnc3)CC2)cc1)C(F)(F)F
IC50 (HeLa): > 10 µM
IC50 [4]: 0.0016 µM
metabolised at 0.5 h [1]: 94%
Activity [3]: 38%

C[C@](O)(c1ccc(C(=O)N(C2CC2)[C@H]2CC[C@](C#N)(c3ccc(C#N)cc3)CC2)cc1)C(F)(F)F
IC50 (HeLa): > 10 µM
metabolised at 0.5 h [1]: 6.8%
metabolised at 0.5 h [2]: < 5%
Activity [3]: < 5%

C[C@](O)(c1ccc(C(=O)N(C2CC2)[C@H]2CC[C@](C#N)(c3cccnc3)CC2)cc1)C(F)(F)F
IC50 (HeLa): > 10 µM
metabolised at 0.5 h [1]: < 5%
metabolised at 0.5 h [2]: 35%
Activity [3]: < 5%

C[C@](O)(c1ccc(C(=O)N(C2CC2)[C@H]2CC[C@](O)(c3ccccc3)CC2)cc1)C(F)(F)F
IC50 (HeLa): 5.1 µM
metabolised at 0.5 h [1]: < 5%
metabolised at 0.5 h [2]: < 5%
Activity [3]: < 5%

C[C@](O)(c1ccc(C(=O)N(C2CC2)[C@H]2CC[C@@](C)(O)CC2)cc1)C(F)(F)F
IC50 (HeLa): > 10 µM
metabolised at 0.5 h [1]: < 5%
metabolised at 0.5 h [2]: < 5%
Activity [3]: < 5%

C[C@](O)(c1ccc(C(=O)N(C2CC2)[C@H]2CC[C@@H](c3ccc(C#N)cc3)CC2)cc1)C(F)(F)F
IC50 (HeLa): > 10 µM
IC50 [4]: 0.0049 µM
metabolised at 0.5 h [1]: 33%
Activity [3]: 75%

C[C@](O)(c1ccc(C(=O)N(C2CC2)[C@H]2CC[C@](O)(c3cccnc3)CC2)cc1)C(F)(F)F
IC50 (HeLa): > 10 µM
metabolised at 0.5 h [1]: < 5%
metabolised at 0.5 h [2]: < 5%
Activity [3]: < 5%

C[C@](O)(c1ccc(C(=O)N(C2CC2)[C@H]2CC[C@H](c3ccccc3)CC2)cc1)C(F)(F)F
IC50 (HeLa): > 10 µM
metabolised at 0.5 h [1]: < 5%
Activity [3]: 31%

C[C@](O)(c1ccc(C(=O)N(C2CC2)[C@H]2CC[C@](O)(CC3CC3)CC2)cc1)C(F)(F)F
IC50 (HeLa): 2.8 µM
metabolised at 0.5 h [1]: 10%
metabolised at 0.5 h [2]: 43%
Activity [3]: 5.9%

C[C@](O)(c1ccc(C(=O)N(C2CC2)[C@H]2CC[C@H](c3ccc(C#N)cc3)CC2)cc1)C(F)(F)F
IC50 (HeLa): 1.1 µM
IC50 [4]: 0.00076 µM
metabolised at 0.5 h [1]: < 5%
Activity [3]: 11%

CC(C)[C@]1(O)CC[C@@H](N(C(=O)c2ccc([C@](C)(O)C(F)(F)F)cc2)C2CC2)CC1
IC50 (HeLa): > 10 µM
metabolised at 0.5 h [1]: 10%
metabolised at 0.5 h [2]: 69%
Activity [3]: < 3.4%

C[C@](O)(c1ccc(C(=O)N(C2CC2)[C@H]2CC[C@@](O)(c3ccccc3)CC2)cc1)C(F)(F)F
IC50 (HeLa): > 10 µM
metabolised at 0.5 h [1]: 15%
metabolised at 0.5 h [2]: > 95%
Activity [3]: < 5%

C[C@](O)(c1ccc(C(=O)N(C2CC2)[C@H]2CC[C@](O)(c3ccccn3)CC2)cc1)C(F)(F)F
IC50 (HeLa): > 10 µM
metabolised at 0.5 h [1]: < 5%
metabolised at 0.5 h [2]: < 5%
Activity [3]: 6.1%

C[C@](O)(c1ccc(C(=O)N(C2CC2)[C@H]2CC[C@](C#N)(c3ccccc3)CC2)cc1)C(F)(F)F
IC50 (HeLa): > 10 µM
metabolised at 0.5 h [1]: < 5%
metabolised at 0.5 h [2]: 6%
Activity [3]: < 5%

C[C@](O)(c1ccc(C(=O)N(C2CC2)[C@H]2CC[C@](C#N)(C3CC3)CC2)cc1)C(F)(F)F
IC50 (HeLa): > 10 µM
clearance [5]: 0.093 L/h/kg
bioavailability [6]: 5%
metabolised at 0.5 h [1]: < 10%
bioavailability [7]: 40%
AUC [8]: 1 µg·h/mL
metabolised at 0.5 h [2]: < 10%
AUC [9]: 4.1 µg·h/mL
Vd [10]: 2.2 L/kg
Vd [11]: 1.9 L/kg
Activity [3]: < 5%
clearance [12]: 0.19 L/h/kg

C[C@](O)(c1ccc(C(=O)N(C2CC2)[C@H]2CC[C@](O)(C3CC3)CC2)cc1)C(F)(F)F
IC50 (HeLa): > 10 µM
bioavailability [13]: 76%
Vd [14]: 1.5 L/kg
metabolised at 0.5 h [1]: < 5%
AUC [8]: 4.7 µg·h/mL
metabolised at 0.5 h [2]: 7.4%
bioavailability [15]: 43%
AUC [9]: 8.9 µg·h/mL
ED50 (Rattus norvegicus): 10 mg/kg
Vd [16]: 2.7 L/kg
clearance [17]: 0.24 L/h/kg
IC50 (Cynomolgus monkey): 0.64 µM
fraction unbound [18]: 0.12
Activity [3]: < 5%
clearance [19]: 0.11 L/h/kg
IC50 [20]: 0.244 µM
Tmax [21]: 2 h
